assay: Toxicity liver stage against HepG2, at 10uM; format: cell-based; design: test concentration 10 uM, cell line HepG2-A16-CD81EGFP; conditions: human, HepG2-A16-CD81EGFP cells; read-out: INHIBITION
Procedure, shortened: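 Uninfected HepG2-A16-CD81EGFP cells, 3 × 10^3 per well, 1536-well, plated on prespotted compound at 10 μM final, parasite-free screening media added to match infected plates; puromycin 10 μM positive, DMSO 0.5% negative; run in parallel with 48 h PbLuc assay at 37 °C, 5% CO2; viability by CellTiter-Glo luminescence, normalized to controls.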

Point of comparison: `COc1ccc(S(=O)(=O)Cc2noc(CC(C)C)n2)cc1`, cytotoxicity at 10 µM 5.52%. Against it:
- CC(C)(C)n1ncc2c(=O)n(CC(=O)NCc3ccco3)cnc21 — lower, -1.6%
- CC1(C)[C@H](Cc2cc(CN3CCCCC3)on2)C[C@@H]1NC(=O)C1CC1 — lower, -8.17%
- CC(C)N1CC[C@H](c2nnc(Cc3c[nH]c4ccccc34)o2)C1 — lower, -9.04%
- O[C@@H]1C[C@@H](c2nc(-c3ccc(OC(F)(F)F)cc3)no2)N(CC2CC2)C1 — lower, 1.32%
- CC(=O)N1CC[C@H]2CC(=O)N(C3CCCCC3)CC[C@H]2C1 — lower, 0.325%
- CN1C(=O)CO[C@H]2CN(C(=O)Nc3ccc(F)cc3)C[C@H]21 — lower, -2.22%
- CNc1oc(-c2ccc(S(=O)(=O)N(C)C)o2)nc1C#N — lower, -5.96%
- O=C(Cc1c(F)cccc1Cl)Nc1cc(N2CCCC2)ncn1 — lower, -2.85%
- CC1NC(=O)COC12CCN(C(=O)Cc1ccsc1)CC2 (centres undefined) — lower, -5.73%
- CN(C)C(=O)N1C[C@@H](C(=O)NCc2ccco2)C[C@H]2OCC[C@H]21 — lower, 2.57%
- CCN1C(=O)C2(CCOCC2)c2cc(NC(=O)c3cccn3C)ccc21 — lower, -2.13%
- NC(=O)N1CC[C@@H]2O[C@H](COCC(=O)N3CCCC3)CC[C@@H]21 — lower, -1.49%
- O=C(c1ccn(COc2ccc(F)cc2)n1)N1CCCC1 — higher, 6.25%
- CN(C)C(=O)c1ccn(COc2ccccc2Cl)n1 — higher, 6.91%
- COc1cccc(-c2cnc(C3CCNCC3)cn2)c1 — lower, -30.4%
- CCc1nnc(Nc2cccc(C3CCN(C(C)=O)CC3)n2)s1 — lower, 0.579%
- CN(CC(=O)Nc1cc(C(F)(F)F)c[nH]c1=O)Cc1ccccc1 — higher, 12%
- CC(C)(C)OC(=O)N(CCNS(=O)(=O)N1CCOCC1)C1CC1 — lower, -4.43%
- CCOc1cccc(COC(=O)c2cc(C)on2)n1 — lower, -5.08%
- Cc1occc1C(=O)N1CCCN(Cc2ncc(Cl)n2C)CC1 — lower, -1.25%
- CC(C)c1cc(C(=O)N2CCc3ccccc3C2C(=O)O)nn1C (centres undefined) — lower, -2.53%
- CN(CC(N)=O)CC1(c2ccc(Br)cc2)CC1 — lower, 2.17%
- COc1ccc(CNC(=O)CCn2cc(C)cn2)cc1C — lower, -4.27%
- Cc1nn(-c2ccccc2)c(C)c1CNC(=O)NC1CC(=O)N(C)C1 (centres undefined) — lower, -2.17%
- CN1CCN(C2CCN(Cc3ccc(Cl)s3)CC2)C1=O — higher, 11.2%
- CS(=O)(=O)NCC1CCCCN1Cc1ccccc1C#N (centres undefined) — lower, -11.5%
- COC(=O)N1CCCC(NC(=O)NCc2ccc(C)nc2)C1 (centres undefined) — lower, -4.73%
- Cc1ccc(C(=O)N(Cc2ccccc2F)C2CC2)c(=O)[nH]1 — lower, 0.846%
- Cc1nc(CNC2CCc3ncnn3C2)oc1C (centres undefined) — lower, -3.86%
- CC(SCC(=O)NC(N)=O)c1ccc(Cl)cc1 (centres undefined) — lower, 4.86%
- CCN(CC(=O)N(C)C)C(=O)c1nc(C)n(-c2ccccc2Cl)n1 — higher, 7.3%
- Cc1sc(C(=O)O)cc1S(=O)(=O)Nc1c(F)cccc1-n1cccn1 — lower, -1.37%
- Cc1cn(CC(=O)NC2CCN(C(C)C)CC2)c2ccccc12 — lower, 0.0531%
- Cc1cc(NC(=O)N2CCCC2CN2CCOCC2)nn1C (centres undefined) — lower, 1.63%
- COCCS(=O)(=O)Nc1ccc(-n2nccc2C(F)(F)F)cc1 — lower, 1.26%
- CN(Cc1ccncc1)C(=O)c1ccc2c(c1O)OC(C)(C)C2 — lower, 1.95%
- N#CCCN(Cc1ccccn1)C(=O)Nc1cccc(F)c1 — lower, 3.43%
- Nc1nccnc1C(=O)N(Cc1ccccc1O)CC1CCCO1 (centres undefined) — lower, -4.45%
- Cc1nnc(CN(C)C(=O)C(CC(C)C)N2CCCCC2=O)n1C (centres undefined) — lower, -1.88%
- COCCC(Cc1cccc(Br)c1)C(=O)N(C)C (centres undefined) — higher, 13%
- Cc1cc(-c2noc(C3CCS(=O)(=O)C3)n2)ccc1F (centres undefined) — higher, 8.22%
- O=C1CCc2cc(C(=O)NCc3ccc(Cl)s3)ccc2N1 — lower, 3.65%
- OC(COCc1cccs1)Cn1cc(Br)cn1 (centres undefined) — lower, 1.91%
- Cc1noc(C)c1Cn1cc(I)cc(C)c1=O — lower, 4.92%
- Cc1ccc(N(C)CC(O)COCc2ccccc2F)c(C)c1 (centres undefined) — higher, 18%
- c1csc(N2CCCN(c3nccn4cnnc34)CC2)n1 — lower, -5.05%
- CCC(Nc1ccc(CCN2CCOCC2)cc1)C(N)=O (centres undefined) — lower, 4.42%
- CN(CCc1ccncc1)c1cnn(C)c(=O)c1Br — lower, -5.44%
- CCN(Cc1ccc(Cl)s1)S(=O)(=O)CC — lower, -1.11%
- Cn1nc(C(=O)NCc2cccc(Cn3ccnc3)c2)ccc1=O — higher, 8.53%
- COc1ccc(CN(C)c2ncc(S(N)(=O)=O)s2)c(OC)c1 — lower, -2.03%
- CN(Cc1ccccc1F)C(=O)Cn1cc(NC(=O)C(C)(C)C)cn1 — lower, 5.23%
- CC(C)C(C)NC(=O)Nc1ccccc1CN1CCOCC1 (centres undefined) — lower, 0.795%
- CN(C)C(=O)N1CCN(Cc2nnc(C(C)(C)C)o2)CC1 — lower, 0.278%
- CCC(=O)Nc1ccc(C(C)NC(=O)COCCOC)cc1 (centres undefined) — lower, -7.71%
- COC(=O)N1CCCCC1C(=O)N(C)Cc1cc(-c2cccnc2)no1 (centres undefined) — lower, 0.83%
- COCC(=O)N1CCCC(C(=O)NCc2cc(CC(C)C)on2)C1 (centres undefined) — higher, 10.6%
- CN1CCN2CCN(Cc3ccccc3Cn3cccn3)CC2C1 (centres undefined) — lower, -133%
- CC(=O)Cc1c(C)nn(-c2cncc(C(N)=O)c2)c1C — lower, -17.5%
- c1ccc2c(c1)ccn2CCCNC1CCOC2(CCOCC2)C1 (centres undefined) — lower, -7.04%
- Cn1cc(-c2cc(C(=O)N3CCOCC3)c3ccc(F)cc3n2)cn1 — lower, 1.5%
- Cc1cccc(Cn2nc(C3CCNCC3)n(-c3ccccc3)c2=O)c1 — lower, -4.68%
- CCN1CCC(CC(=O)NCC(O)c2cccc(OC)c2)CC1 (centres undefined) — lower, -6.87%
- Cc1cccc(C)c1OC1CN(C(=O)C2CCN(C(=O)N(C)C)CC2)C1 — lower, 2.69%
- CCCn1nccc1C(=O)N1CCN(C2CCc3ccccc3C2)CC1 (centres undefined) — lower, -130%
- O=C(C1CCC1)N1CCN(Cc2ccccc2F)[C@H]2CS(=O)(=O)C[C@H]21 — lower, 0.15%
- Cc1ccc(C)c(OCCN(C)C(=O)C2CCCN2C(N)=O)c1C (centres undefined) — lower, -1.01%
- O=C(Cc1c[nH]c(=O)[nH]c1=O)N1CCCCC1CCc1ccccc1 (centres undefined) — lower, -9.05%
- CC(=O)N[C@@H]1CN(Cc2nnc(-c3ccccc3)o2)C[C@H]1C(C)C — lower, -0.598%
- CNc1cc(C)nc(-c2cc(NCCO)nc3[nH]ccc23)n1 — higher, 5.85%
- COCCn1cncc1-c1nc2c([nH]1)CC(C)(C)CNC2=O — higher, 8.42%
- Nc1nc(Sc2cccs2)cc(N2CC[C@H](CO)[C@H](O)C2)n1 — lower, 2.68%
- Cc1ccsc1[C@@H]1CCN(C(=O)CCc2nc3ccccc3[nH]2)C[C@H]1O — lower, -1.67%
- CN1CCCC2(CCN(C(=O)CCn3cncn3)C2)C1=O (centres undefined) — lower, -11%
- CCCc1cc(C(=O)N(C)Cc2cnc3ccccc3n2)n(C)n1 — lower, -19.3%
- CC(C)OCCCNC(=O)CS(=O)(=O)Cc1ccc(C(C)(C)C)cc1 — lower, 4.92%
- CC(NC(=O)NCc1cccs1)c1ccc2c(c1)CCC(=O)N2 (centres undefined) — lower, 5.41%
- CCc1nc(C)c(C(=O)NCCNC(=O)Cc2cccc(F)c2)s1 — lower, 1.98%
- CC1COCCN1C(=O)Nc1cnc2c(cnn2C(C)C)c1 (centres undefined) — lower, -2.21%
- Cc1ccc(S(=O)(=O)N2CSCC2C(=O)NCC(F)(F)F)cc1C (centres undefined) — lower, -0.855%
- CN(C)c1ncccc1CNS(=O)(=O)c1cc(F)ccc1F — higher, 5.67%
- CCn1cc(NC(=O)NCCc2ccc3c(c2)OCCO3)cn1 — lower, -7.72%
- CCc1ccsc1C(=O)N1CCN(CC(C)O)CC1 (centres undefined) — lower, -33.1%
- CC(c1cccc(S(N)(=O)=O)c1)N(C)CCOC(C)(C)C (centres undefined) — lower, -32.8%
- NC(=O)CN1CCC(NC(=O)COc2ccc(Cl)c(Cl)c2)CC1 — lower, -8.7%
- CC(=O)N(Cc1noc(C)n1)C1CCN(Cc2c(C)noc2C)C1 (centres undefined) — lower, -9.55%
- Cc1cnn(C2CCCN(C(=O)CCCOc3ccccc3F)C2)c1 (centres undefined) — lower, -7.52%
- Cc1cnn(C2CCCN(C(=O)c3cn(-c4ccccc4)nn3)C2)c1 (centres undefined) — lower, -22.1%
- CCc1nnc(CN2CCC(N3CCN(CC)C3=O)CC2)o1 — lower, 1.52%
- CCOc1ccc(CC(CNC(=O)c2ccco2)C(N)=O)cc1 (centres undefined) — higher, 8.26%
- COc1ccc(Br)c(C(=O)N2CCCC(c3nc(C)no3)C2)c1 (centres undefined) — higher, 7.08%
- Cc1noc(C2CCCN(C(=O)c3cncc(Br)c3)C2)n1 (centres undefined) — lower, -1.82%
- CCC1CCCN(CC(=O)Nc2oc(C)c3c(C)n[nH]c(=O)c23)C1 (centres undefined) — lower, -3.66%
- CC(=O)c1cccc(S(=O)(=O)N2CSCC2C(=O)NCC(F)(F)F)c1 (centres undefined) — lower, 3.78%
- Cc1ccc(-c2nc(CN3CCCC(Cn4cncn4)C3)no2)cc1 (centres undefined) — lower, -4.86%
- O=C1CC2(CCNCC2)C(=O)N1c1cccc(F)c1 — lower, 1.7%
- Cc1nnn2c1COCC(CNCc1nccs1)C2 (centres undefined) — lower, -109%
- CNC(=O)CN1CC[C@H]2CN(C(=O)c3ccccc3C)C[C@H]2C1 — lower, 0.793%
- Fc1ccccc1CN1C[C@H](OCC2CCOCC2)[C@H]2OCCC[C@H]21 — lower, -2.4%
- c1coc(CN2CCC3(CC2)COC(COCC2CC2)C3)c1 (centres undefined) — lower, -4.37%
- O=C(c1cnoc1)N1CCC[C@]2(C[C@@H](Oc3ccccn3)CO2)C1 — lower, -5.96%
- Cn1cccc1C(=O)N1CCO[C@@H]2CN(Cc3nccs3)C[C@@H]2C1 — lower, -103%
- CC(C)C[C@H](N)C(=O)N1CC2(CCNCC2)c2cc(Cl)ccc21 — lower, -8.34%
- Cn1ccc(C(=O)NC2CCC23CCN(Cc2cnn(C)c2)CC3)c1 (centres undefined) — lower, -146%
- Cc1cccc(CN2C[C@H]3CCC[C@@]3(COCc3csc(C)n3)C2)n1 — higher, 14.3%
- O=C1C[C@H]2[C@@H](CCN2Cc2ccccn2)N1Cc1cccnc1 — lower, 4.88%
- NC1CCC(n2cc(C(=O)NC3COc4ccccc43)nn2)CC1 (centres undefined) — lower, -4.8%
- CN(C)C(=O)N1C[C@H]2CC[C@@H](C1)N(C/C=C/c1ccc(F)cc1)C2 — lower, -0.545%
